Laboratory results taken from ChEMBL document CHEMBL1148768, “Nitrated indenoisoquinolines as topoisomerase I inhibitors: a systematic study and optimization” (2007).

Columns and labels:
Assay type in all cases: functional
HCT-116 = test: Cytotoxicity against human HCT116 cells
In short: (§1)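 Read-out is growth inhibition of human cancer cell lines. GI50 is taken as the compound concentration giving 50% growth inhibition.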

DU-145 = test: Cytotoxicity against human DU145 cells; in short: as §1
UACC-62 = test: Cytotoxicity against human UACC62 cells; in short: as §1
HOP-62 = test: Cytotoxicity against human HOP62 cells; in short: as §1
MDA-MB-435 = test: Cytotoxicity against human MDA-MB-435 cells
SF-539 = test: Cytotoxicity against human SF539 cells; in short: as §1
SN12C = test: Cytotoxicity against human SN12C cells; in short: as §1
OVCAR-3 = test: Cytotoxicity against human OVCAR-3 cells

SMILES: COc1ccc2c(c1)C(=O)c1c-2n(CCCN)c(=O)c2cc([N+](=O)[O-])ccc12
- GI50 (HCT-116): < 10 nM

SMILES: [N-]=[N+]=NCCCn1c2c(c3ccccc3c1=O)C(=O)c1ccccc1-2
- GI50 (DU-145): 29500 nM

SMILES: O=C1c2ccccc2-c2c1c1ccc([N+](=O)[O-])cc1c(=O)n2CCCN1CCOCC1
- GI50 (UACC-62): 380 nM
- GI50 (HOP-62): 21 nM
- GI50 (MDA-MB-435): 1230 nM
- GI50 (SF-539): 95 nM
- GI50 (HCT-116): 38 nM
- GI50 (SN12C): 309 nM
- GI50 (DU-145): 85 nM

SMILES: O=C1c2ccccc2-c2c1c1ccc([N+](=O)[O-])cc1c(=O)n2CCCNCCO
- GI50 (UACC-62): 200 nM
- GI50 (HOP-62): 31 nM
- GI50 (OVCAR-3): 1350 nM
- GI50 (MDA-MB-435): 1070 nM
- GI50 (SF-539): > 100000 nM
- GI50 (HCT-116): 27 nM
- GI50 (SN12C): 229 nM
- GI50 (DU-145): > 100000 nM

SMILES: COc1ccc2c(c1)C(=O)c1c-2n(CCCn2ccnc2)c(=O)c2cc([N+](=O)[O-])ccc12
- GI50 (UACC-62): < 10 nM
- GI50 (HOP-62): < 10 nM
- GI50 (OVCAR-3): 20 nM
- GI50 (MDA-MB-435): < 10 nM
- GI50 (SF-539): < 10 nM
- GI50 (HCT-116): < 10 nM
- GI50 (SN12C): < 10 nM
- GI50 (DU-145): < 10 nM

SMILES: COc1ccc2c(c1)C(=O)c1c-2n(CCCN=[N+]=[N-])c(=O)c2ccccc12
- GI50 (UACC-62): 75900 nM
- GI50 (HOP-62): 33900 nM
- GI50 (OVCAR-3): 52500 nM
- GI50 (MDA-MB-435): 64600 nM
- GI50 (SF-539): 44700 nM
- GI50 (HCT-116): 26900 nM
- GI50 (SN12C): > 100000 nM
- GI50 (DU-145): 61700 nM

SMILES: COc1ccc2c(c1)C(=O)c1c-2n(CCCN(C)C)c(=O)c2ccccc12
- GI50 (UACC-62): 1000 nM
- GI50 (HOP-62): 78 nM
- GI50 (OVCAR-3): 427 nM
- GI50 (MDA-MB-435): 617 nM
- GI50 (SF-539): 240 nM
- GI50 (HCT-116): 102 nM
- GI50 (SN12C): 245 nM
- GI50 (DU-145): 257 nM

SMILES: COc1ccc2c(c1)C(=O)c1c-2n(CCCN2CCOCC2)c(=O)c2ccccc12
- GI50 (UACC-62): 1580 nM
- GI50 (HOP-62): 1410 nM
- GI50 (OVCAR-3): 2690 nM
- GI50 (MDA-MB-435): 4680 nM
- GI50 (SF-539): 1950 nM
- GI50 (HCT-116): 1260 nM
- GI50 (SN12C): 4070 nM
- GI50 (DU-145): 2290 nM

SMILES: O=C1c2ccccc2-c2c1c1ccc([N+](=O)[O-])cc1c(=O)n2CCCBr
- GI50 (SF-539): > 100000 nM
- GI50 (HCT-116): 3470 nM

SMILES: O=C1c2ccccc2-c2c1c1ccccc1c(=O)n2CCCN1CCOCC1
- GI50 (UACC-62): 5370 nM
- GI50 (HOP-62): 3720 nM
- GI50 (OVCAR-3): 16600 nM
- GI50 (MDA-MB-435): > 100000 nM
- GI50 (SF-539): 3470 nM
- GI50 (SN12C): 21400 nM
- GI50 (DU-145): 7240 nM

SMILES: COc1ccc2c(c1)C(=O)c1c-2n(CCCI)c(=O)c2cc([N+](=O)[O-])ccc12
- GI50 (UACC-62): 148 nM
- GI50 (OVCAR-3): 3020 nM
- GI50 (MDA-MB-435): 1480 nM
- GI50 (SF-539): 58 nM
- GI50 (HCT-116): 46 nM
- GI50 (SN12C): 309 nM
- GI50 (DU-145): 34 nM

SMILES: COc1ccc2c(c1)C(=O)c1c-2n(CCCNCCO)c(=O)c2cc([N+](=O)[O-])ccc12
- GI50 (UACC-62): < 10 nM
- GI50 (HOP-62): < 10 nM
- GI50 (OVCAR-3): < 10 nM
- GI50 (MDA-MB-435): < 10 nM
- GI50 (SF-539): < 10 nM
- GI50 (SN12C): 12 nM
- GI50 (DU-145): < 10 nM

SMILES: COc1ccc2c(c1)C(=O)c1c-2n(CCCN2CCOCC2)c(=O)c2cc([N+](=O)[O-])ccc12
- GI50 (UACC-62): < 10 nM
- GI50 (HOP-62): < 10 nM
- GI50 (OVCAR-3): < 10 nM
- GI50 (MDA-MB-435): < 10 nM
- GI50 (HCT-116): < 10 nM
- GI50 (SN12C): < 10 nM

SMILES: O=C1c2ccccc2-c2c1c1ccccc1c(=O)n2CCCNCCO
- GI50 (UACC-62): 178 nM
- GI50 (HOP-62): 195 nM
- GI50 (OVCAR-3): 550 nM
- GI50 (MDA-MB-435): 490 nM
- GI50 (SF-539): 550 nM
- GI50 (SN12C): 269 nM
- GI50 (DU-145): 174 nM

SMILES: COc1ccc2c(c1)C(=O)c1c-2n(CCCNCCO)c(=O)c2ccccc12
- GI50 (UACC-62): 550 nM
- GI50 (HOP-62): 26 nM
- GI50 (OVCAR-3): 417 nM
- GI50 (MDA-MB-435): 389 nM
- GI50 (SF-539): 112 nM
- GI50 (HCT-116): 44 nM
- GI50 (SN12C): 158 nM
- GI50 (DU-145): 55 nM

SMILES: NCCCn1c2c(c3ccc([N+](=O)[O-])cc3c1=O)C(=O)c1ccccc1-2
- GI50 (SF-539): 302 nM

SMILES: COc1ccc2c(c1)C(=O)c1c-2n(CCCN)c(=O)c2ccccc12
- GI50 (HOP-62): < 10 nM
- GI50 (OVCAR-3): 28 nM
- GI50 (MDA-MB-435): 59 nM
- GI50 (SF-539): 38 nM
- GI50 (HCT-116): < 10 nM
- GI50 (SN12C): < 10 nM
- GI50 (DU-145): 14 nM

SMILES: COc1cc2c3c(n(C)c(=O)c2cc1OC)-c1cc2c(cc1C3=O)OCO2
- GI50 (UACC-62): 4200 nM
- GI50 (HOP-62): 1300 nM
- GI50 (MDA-MB-435): 96000 nM
- GI50 (HCT-116): 35000 nM
- GI50 (SN12C): 68000 nM
- GI50 (DU-145): 37000 nM

SMILES: COc1ccc2c(c1)C(=O)c1c-2n(CCCn2ccnc2)c(=O)c2ccccc12
- GI50 (UACC-62): 71 nM
- GI50 (HOP-62): 56 nM
- GI50 (OVCAR-3): 1660 nM
- GI50 (MDA-MB-435): 646 nM
- GI50 (SF-539): 178 nM
- GI50 (HCT-116): 110 nM
- GI50 (SN12C): 676 nM
- GI50 (DU-145): 204 nM

SMILES: O=C1c2ccccc2-c2c1c1ccccc1c(=O)n2CCCn1ccnc1
- GI50 (UACC-62): 790 nM
- GI50 (HOP-62): 2690 nM
- GI50 (OVCAR-3): 1660 nM
- GI50 (HCT-116): 1410 nM
- GI50 (SN12C): 1660 nM
- GI50 (DU-145): 1410 nM

SMILES: NCCCn1c2c(c3ccccc3c1=O)C(=O)c1ccccc1-2
- GI50 (UACC-62): 260 nM
- GI50 (OVCAR-3): 1380 nM
- GI50 (MDA-MB-435): 780 nM
- GI50 (SF-539): 250 nM
- GI50 (HCT-116): 180 nM
- GI50 (SN12C): 160 nM
- GI50 (DU-145): 220 nM

SMILES: COc1ccc2c(c1)C(=O)c1c-2n(CCCN(C)C)c(=O)c2cc([N+](=O)[O-])ccc12
- GI50 (UACC-62): < 10 nM
- GI50 (HOP-62): < 10 nM
- GI50 (OVCAR-3): 28 nM
- GI50 (MDA-MB-435): < 10 nM
- GI50 (SF-539): < 10 nM
- GI50 (HCT-116): < 10 nM
- GI50 (SN12C): < 10 nM
- GI50 (DU-145): < 10 nM

SMILES: [N-]=[N+]=NCCCn1c2c(c3ccc([N+](=O)[O-])cc3c1=O)C(=O)c1ccccc1-2
- GI50 (SF-539): 79400 nM
